PGC1a acetyl inh – lowers PGC1a acetylation signal in U2OS cells | hit rate 0.17% among 350,000 | inhibition, % at 15.6 µM | AID 651687 | AlphaScreen anti-acetyl-lysine; with virally co-expressed GCN5 acetyltransferase;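 active = every replicate shows inhibition of at least 40%; inconclusive = mean inhibition at least 40% but some replicate below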;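 note: 0% = neutral control wells and 100% = positive control wells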
DENV2 CPE – protects cells from dengue virus 2 cytopathic effect. DENV2-infected cells, cytopathic effect rescue, plate reader. CPE inhibition, % at 9.99 µM. hit rate 1.7% among 350,000. AID 651640; in the data active = CPE inhibition above about 20%, passing the limit was not always enough; inconclusive = no clear call, values can overlap the other calls; tested in BHK-21 cells;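 note: 0% = median of neutral control wells and 100% = median of positive control wells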
FN deposit inh – fibronectin deposition inhibition; inhibition, % at 12.6 µM; hit rate 0.086% among 350,000; AH1F fibroblasts, Alexa488-fibronectin deposition fluorescence, overnight;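 active = mean inhibition across replicates of 30% or more, regardless of how many single replicates reach that level; inconclusive = mean under 30% yet at least half of replicates reach 30%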;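 note: positive control wells lacked labelled fibronectin entirely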
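Material: AH1F fibroblast monolayer depositing Alexa488-labelled fibronectin into matrix | Input: 10000 AH1F cells/well | Medium: DMEM plus 2% serum, read in PBS | Reagent: Alexa488-fibronectin, 24 nM final in well | Compound dosing: One dose per compound, pinned | Schedule: 1 h adhesion, overnight exposure | Measured by: Fluorescence at 485 nm excitation, 525 nm emission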
PglD DTNB – PglD (C. jejuni) enzyme inhibition | AID 602405 | inhibition, % at 12.5 µM | purified PglD enzyme, DTNB colorimetric CoA detection | hit rate 0.098% among 360,000; in the data active = inhibition above about 16%, passing the limit was not always enough; inconclusive = no clear call, values can overlap the other calls
rRNA inh HTS – inhibits bacterial ribosomal RNA function over humanized ribosomes | E. coli WT GFP vs humanized-ribosome RFP mutants, fluorescence, 24 h; active compounds read low; DMSO median 0, no signal -100 | GFP signal change (wild-type ribosome), % (no concentration beside the values) | hit rate 1.6% among 350,000;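 active = significant combined selectivity score with lowered wild-type GFP, culture density cut under 30%, mutant RFP and density less affected; inactive = any of these conditions unmet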
Env fusion inh – HIV envelope-mediated fusion inhibition; inhibition, % at 12.3 µM; hit rate 1.1% among 360,000; HeLa-JRFL Env/CEM21 cell fusion, luciferase;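 active = mean replicate inhibition score of at least 50 and every replicate individually at or above 50; inconclusive = only one of the two criteria met; inactive = mean below 50 and not all replicates reaching 50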;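 note: 0% = plate neutral controls and 100% = maraviroc near 300 nM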
* = called active by the depositor; ? = inconclusive; · = no result given; ! = not confirmed by another sample; [ ] = dose if it differs, or a comment. Rows were chosen to be rich in hits. Some 3.5% of all compounds tested hit in one or more screens of this group.

SMILES	PGC1a acetyl inh	DENV2 CPE	FN deposit inh	PglD DTNB	rRNA inh HTS	Env fusion inh
Cc1ccc(S(=O)(=O)N2C(c3cccc(Cl)c3)CC=C(C(=O)O)C2c2cccc(Cl)c2)cc1 (stereo not drawn)	·	0	1	·	-24	3
Cc1ccc(S(=O)(=O)Nc2cccc(C(=O)NCCCn3ccnc3)c2)cc1F	·	54*	-3	·	0	-22
COc1ccc(NC(=O)Nc2ccc3c(c2)C(=O)N([C@H](C)CO)C[C@H](C)[C@H](CN(C)S(=O)(=O)c2cccs2)O3)cc1	-5	6	·	-2	-2	36[16.7 µM]
CO[C@@H]1CN(C)C(=O)c2cc(NC(=O)c3cnccn3)ccc2OC[C@@H](C)N(CCc2ccccc2)C[C@@H]1C	2	2	-5	-5	2	·
CC(SCc1ccccc1)C(=O)N/N=C/c1cc2c(cc1Br)OCO2 (stereo not drawn)	-12	·	2	-5	·	88*
C[C@@H]1CN([C@@H](C)CO)C(=O)c2cc(NS(=O)(=O)c3ccccc3)ccc2O[C@@H](C)CCCCO[C@@H]1CN(C)C(=O)Nc1ccc(F)cc1	-5	-9	·	-4	-1	4[16.7 µM]
O=C(Nc1ccc(Cl)cc1)N1C[C@@H]2[C@H](c3ccccc31)[C@H](CO)N2C(=O)c1ccccn1	2	·	·	0	-53*	·
Cc1ccc(S(=O)(=O)N(C)C[C@@H]2Oc3ncc(-c4ccncc4)cc3C(=O)N([C@@H](C)CO)C[C@H]2C)cc1	-11	-9	7	0	-6	4[16.7 µM]
CNC[C@H]1Oc2cc(C#CCC(C)C)ccc2S(=O)(=O)N([C@@H](C)CO)C[C@@H]1C	-17	-6	14	0	2	16[16.7 µM]
CCNc1ccc(C(=O)OCC)cc1NC(=O)c1cc(S(=O)(=O)N2CCOCC2)ccc1C	5	·	-7	1	·	62*
CCC(=O)Nc1sc(Cc2ccccc2)c(C)c1C(N)=O	4	-4	6	·	-51	1
C=C1C(=O)c2sccc2C(c2ccc(OC)c(OC)c2)C1COC(C)=O (stereo not drawn)	·	-4	28	·	-25*	-51
Cc1cc(=O)[nH]c(SCC(=O)Nc2ccc(F)cc2)c1C#N	-2	·	-2	0	-25	-39
CCOC(=O)C1CCCN(Cc2ccccc2F)C1 (stereo not drawn)	10	·	·	-1	·	·
CC(C)NC(=O)N1CCCCN2[C@H](CO)[C@H](c3ccc(C#Cc4ccccc4F)cc3)[C@@H]2C1	-6	-6	·	-2	-56	·
CCN(CC)S(=O)(=O)c1cc(NC(=O)C(=O)c2c(-c3ccccc3)cc3ccccn23)ccc1C	-26	·	4	2	·	77*
CCC1CN(C(=O)NCc2ccccc2)c2ccccc2O1 (stereo not drawn)	3	-1	3	6	-22*	-13
COc1ccc2c3c([nH]c2c1)[C@H](CO)N(C(=O)Cc1ccccc1)CC31CN(C)C1	-4	19	·	·	3	·
C[C@H](CO)N1C[C@H](C)[C@@H](CN(C)C(=O)NC2CCCC2)Oc2ncc(-c3ccc(F)cc3)cc2C1=O	6	-2	9	-2	-1	12[16.7 µM]
CCCCC(=O)NC(=S)NNC(=O)CCc1ccccc1	0	1	-1	1	-14	5
O=C(Nc1ccccc1)N[C@@H]1CC[C@@H](CCn2cc(C3(O)CCCC3)nn2)O[C@H]1CO	·	5	3	2	-3	-11[16.7 µM]
O=C(C[C@H]1CC[C@H]2[C@@H](COC[C@@H](O)CN2S(=O)(=O)c2ccccc2Cl)O1)NCc1ccccc1Cl	4	73*	3	-1	-4	·
O=C(C[C@H]1CC[C@H]2[C@@H](COC[C@@H](O)CN2C(=O)Cc2ccccc2)O1)NC1CCCC1	16	?	-12	-1	1	·
Cc1ccc(S(=O)(=O)N2C[C@H]3[C@H]4C(=O)N(C5CCCCC5)C(=O)[C@H]4CC(=O)[C@H]3[C@@H]2c2ccccc2F)cc1	9	-4	-2	-2	7	65*
CCC(=O)N1CC2(C1)CN(C(=O)CN1CCOCC1)[C@H](CO)c1[nH]c3cc(OC)ccc3c12	-4	30*	·	·	4	·
SMILES	PGC1a acetyl inh	DENV2 CPE	FN deposit inh	PglD DTNB	rRNA inh HTS	Env fusion inh
Cc1ccc(S(=O)(=O)N(C)C[C@@H]2Oc3ccc(NC(=O)Nc4cccc5ccccc45)cc3CC(=O)N([C@H](C)CO)C[C@@H]2C)cc1	11	-3	·	1	0	56*[16.7 µM]
CN1CCN(CCOc2ccc(-c3ccccc3)cc2)CC1	·	49*	-1	-3	4	3
COc1cccc(-c2ccc([C@@H]3[C@H](CO)N4CCCCN(S(=O)(=O)c5cn(C)cn5)C[C@@H]34)cc2)c1	·	27*	·	-6	5	·
Cc1cc(NC(=S)N(Cc2ccc(Cl)cc2)Cc2ccc(C(=O)O)cc2)ccc1Cl	13	-4	4	-2	-58	9
C[C@@H]1CN([C@H](C)CO)S(=O)(=O)c2ccc(-c3cccc(C(=O)N(C)C)c3)cc2O[C@H]1CN(C)C(=O)Nc1ccc(F)cc1	12	27*!	4	4	-2	-17
CN1CCN(C(=O)C[C@H]2C=C[C@@H](NC(=O)Nc3ccccc3F)[C@H](CO)O2)CC1	3	0	-7	6	-2	-10[16.7 µM]
O=C(N[C@H](Cc1ccccc1)C(=O)NCC1CCCCC1)[C@H]1O[C@@H](n2ccc(=O)[nH]c2=O)[C@H](O)[C@@H]1O	·	11	9	·	12	-5
C[C@H](CO)N1C[C@H](C)[C@@H](CN(C)Cc2ccncc2)OCCCC[C@H](C)Oc2ccc(NC(=O)NC3CCCCC3)cc2C1=O	11	-12	3	1	-4	-7[16.7 µM]
CC1(C)OC2CCN3C(C(O)COS3(=O)=O)C2O1 (stereo not drawn)	13	131*	-7	-1	4	-17
C[C@@H]1CN([C@H](C)CO)C(=O)c2cc(NC(=O)CCC(F)(F)F)ccc2O[C@@H](C)CCCCO[C@@H]1CN(C)C(=O)C1CCCCC1	-2	88*	·	3	-1	-6[16.7 µM]
C[C@H](CO)N1C[C@H](C)[C@H](CN(C)Cc2ccc3c(c2)OCO3)Oc2ccc(NC(=O)CCCCCC(=O)Nc3ccccc3N)cc2C1=O	-2	-4	·	·	2	·
Cn1c(=O)oc2cc(S(=O)(=O)NCCC(=O)NC3CCCc4ccccc43)ccc21 (stereo not drawn)	-6	-5	·	-2	12	·
CCN(CC)S(=O)(=O)c1ccc(C(=O)N(c2ccccc2)C2C=CS(=O)(=O)C2)cc1 (stereo not drawn)	46*	-3	0	·	-2	9
